Reference: ChEMBL document CHEMBL4808196, “Dual Bcl-XL /Bcl-2 inhibitors discovered from DNA-encoded libraries using a fragment pairing strategy” (Bioorg Med Chem, 2021)
Calls of active or inactive are those of the source. The calls are words filed in the database; no cut-off is given here.

Columns and labels:
[1] = target: T1, Bcl-2-like protein 1 (Homo sapiens, UniProt Q07817); test: Binding affinity to Bcl-XL (unknown origin) using puma peptide by surface plasmon resonance-based competition assay; conditions: dose 1.0 µM
Procedure, shortened: (§1)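 SPR competition on a streptavidin chip carrying 2800 RU biotinylated ligand. Flowed 0.5 µM Bcl-XL alone or premixed with 1.0 µM native BH3 peptide: Bim 26mer or Puma 25mer. Binding responses compared.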

[2] = target: Apoptosis regulator Bcl-2 (Homo sapiens, UniProt P10415); test: Binding affinity to Bcl-2 (unknown origin) measured by surface plasmon resonance based […]
Procedure, shortened: (§2)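 Biotinylated ligand (2800 RU) immobilised on a streptavidin SPR chip. Bcl protein in HBS-EP running buffer injected at 0.5, 0.25, 0.125 and 0.062 µM. Association 120 s, dissociation 240 s, 30 µl/min, 25 C. Surface regenerated with a 5 s pulse of 10 mM NaOH. KD estimated by kinetic fitting.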

[3] = target: Induced myeloid leukemia cell differentiation protein Mcl-1 (Homo sapiens, UniProt Q07820); test: Binding affinity to Mcl-1 (unknown origin) measured by surface plasmon resonance based pull down assay; procedure, shortened: as §2
[4] = target: T1, Bcl-2-like protein 1; test: Binding affinity to recombinant Bcl-XL (unknown origin) premixed with human HeLa cell lysate incubated for 1 hr by SDS PAGE Western blot based pull down assay; format: subcellular
Procedure, shortened: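 Streptavidin magnetic beads loaded with 100 µM biotinylated compound in PBS-T for 30 min, washed, then equilibrated in HBS-EP. His-tagged recombinant Bcl-XL (0.2 µM) spiked into 10 µg HeLa lysate and incubated with beads for 1 h with rotation. Three washes, heat elution in SDS buffer (95 C, 5 min), SDS-PAGE, anti-His western blot.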

[5] = target: T1, Bcl-2-like protein 1; test: Competitive binding affinity to Bcl-XL (unknown origin) using ABT-199 by western blot based pull down assay
[6] = tested on: K562; test: Cytotoxicity against human K562 cells assessed as cell survival measured after 72 hrs by MTT assay; format: cell-based; conditions: K562, 72 h
Procedure, shortened: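 MTT viability assay: 10^4 cells/well seeded and held overnight at 37 C, 5% CO2 (K562 in IMDM with 10% FCS). Serially diluted compounds added for 72 h of exposure. MTT added at 0.3 mg/ml final for 4 h at 37 C. Formazan dissolved in 10% SDS/0.01 N HCl, absorbance read at 560/690 nm. EC50 from concentration–response plot.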

[7] = target: T1, Bcl-2-like protein 1; test: Binding affinity to Bcl-xl (unknown origin) measured by surface plasmon resonance based pull down assay; procedure, shortened: as §2
[8] = target: T1, Bcl-2-like protein 1; test: Binding affinity to Bcl-XL (unknown origin) using Bim peptide by surface plasmon resonance-based competition assay; procedure, shortened: as §1

T1 sequence (Q07817 whole entry): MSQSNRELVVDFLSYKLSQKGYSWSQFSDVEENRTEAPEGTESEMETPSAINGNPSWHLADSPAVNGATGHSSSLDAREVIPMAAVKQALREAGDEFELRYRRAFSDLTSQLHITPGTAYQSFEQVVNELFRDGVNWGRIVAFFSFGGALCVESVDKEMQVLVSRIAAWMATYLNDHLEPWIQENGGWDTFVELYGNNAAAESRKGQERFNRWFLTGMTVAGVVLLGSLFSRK
Sequence of Induced myeloid leukemia cell differentiation protein Mcl-1 (Q07820 whole entry): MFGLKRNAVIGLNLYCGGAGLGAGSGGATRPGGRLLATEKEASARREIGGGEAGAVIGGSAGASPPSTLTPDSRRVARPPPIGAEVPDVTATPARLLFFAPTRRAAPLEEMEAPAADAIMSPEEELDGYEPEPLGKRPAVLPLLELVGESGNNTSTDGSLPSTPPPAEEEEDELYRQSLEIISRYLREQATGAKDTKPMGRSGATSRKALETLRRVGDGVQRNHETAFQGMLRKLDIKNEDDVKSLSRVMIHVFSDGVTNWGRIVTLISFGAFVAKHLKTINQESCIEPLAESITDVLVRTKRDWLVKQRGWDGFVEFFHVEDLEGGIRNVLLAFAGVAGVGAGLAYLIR
Sequence of Apoptosis regulator Bcl-2 (P10415 whole entry): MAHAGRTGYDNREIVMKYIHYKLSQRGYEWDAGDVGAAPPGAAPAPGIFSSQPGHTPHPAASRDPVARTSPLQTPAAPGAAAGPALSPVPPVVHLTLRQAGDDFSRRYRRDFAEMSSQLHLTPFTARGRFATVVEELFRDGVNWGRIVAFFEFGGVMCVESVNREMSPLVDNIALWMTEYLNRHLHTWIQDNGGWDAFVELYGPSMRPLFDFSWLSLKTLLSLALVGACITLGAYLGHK

Activity [1]	Kd [2] [µM]	Kd [3] [µM]	Activity [4]	Activity [5]	Kd [7] [µM]	Activity [8]	SMILES	EC50 [6] [µM]
Active	0.021	1.24	Active	Active	0.096	Active	CC(C)C(NC1=NS(=O)(=O)c2ccccc21)C(=O)NCC(NC(=O)C1(NC(=O)COc2ccccc2-c2n[nH]c3ccc(Cl)cc23)CC1)C(=O)NC(=O)CCCCC[C@@H]1SC[C@@H]2NC(=O)N[C@@H]21 (some centres undefined)	1.72
							CC1(C)CCC(CN2CCN(c3ccc(C(=O)NS(=O)(=O)c4ccc(NCC5CCOCC5)c([N+](=O)[O-])c4)c(Oc4cnc5[nH]ccc5c4)c3)CC2)=C(c2ccc(Cl)cc2)C1 [VENETOCLAX]	2.1
